Data as given in publication PMC2992437 (ACS chemical neuroscience, 2010).
Where two headings read alike, the source gives them in different places.

How the values were obtained:
[1] = tested on: NPS induced hyperlocomotion; details: cited from earlier work
NPSR [2] = target: T1, NPSR (Homo sapiens, UniProt Q6W5P4); test: Radioligand binding assay, displacement of [125I]Y10-NPS on CHO-NPSR cells
T1 sequence (Q6W5P4 1-371): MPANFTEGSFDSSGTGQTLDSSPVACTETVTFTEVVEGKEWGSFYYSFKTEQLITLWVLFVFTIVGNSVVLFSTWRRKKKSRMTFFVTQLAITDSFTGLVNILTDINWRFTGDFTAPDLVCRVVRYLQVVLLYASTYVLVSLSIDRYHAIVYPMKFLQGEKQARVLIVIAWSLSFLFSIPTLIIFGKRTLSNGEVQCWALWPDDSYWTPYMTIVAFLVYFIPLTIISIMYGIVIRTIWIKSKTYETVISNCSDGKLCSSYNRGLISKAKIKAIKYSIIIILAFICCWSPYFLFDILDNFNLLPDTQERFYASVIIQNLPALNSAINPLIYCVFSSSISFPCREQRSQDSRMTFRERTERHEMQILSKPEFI
In short: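 Whole CHO-NPSR cells at about 95% confluence were washed with PBS. They were then incubated for 90 min at room temperature in DMEM with 0.1% BSA, 0.15 nM [125I]Y10-NPS and increasing concentrations of unlabeled human NPS or test compound. Nonspecific binding was taken with 1 μM NPS. Cells were washed in ice-cold PBS, lysed in 1 N NaOH and gamma-counted. Experiments were run in duplicate.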

NPSR [3] = target: T1, NPSR; test: cAMP assay; format: cell-based; details: Table 5
NPSR [4] = target: T1, NPSR; test: Intracellular calcium assay; format: cell-based

O=C1OC(c2ccccc2)(c2ccccc2)N2CCN(C(=O)NCc3ccc(F)cc3)CC12 (centres unmarked) [Compound 1, N-(4-fluorobenzyl)-1-oxo-3,3-diphenyltetrahydro-1H-oxazolo[3,4-a]pyrazine-7(3H)-carboxamide]
effect on NPS induced hyperlocomotion ([1]; mice): partially reduce the NPS induced hyperlocomotion

CCC(C)(CCN1CCOCC1)N(Cc1cc2ccccc2n(C)c1=O)C(=O)C1CCCCC1 (centres unmarked) [Compound 2, N-(3-methyl-1-morpholinopentan-3-yl)-N-((1-methyl-2-oxo-1,2-dihydroquinolin-3-yl)methyl)cyclohexanecarboxamide]
effect on NPS induced hyperlocomotion ([1]; initial pharmacological results): capacity to reduce the NPS induced hyperlocomotion

COc1ccc(C2c3c(ncn(CCN4CCOCC4)c3=N)Oc3ccc4ccccc4c32)cc1OC (centres unmarked) [Compound 3a, 10-(2-morpholinoethyl)-12-(3,4-dimethoxyphenyl)-12H-naphtho[1',2':5,6]pyrano[2,3-d]pyrimidin-11-imine]
Ki (NPSR [2]): 210 nM

COc1cccc(C2c3c(ncn(-c4ccccc4C#N)c3=N)Oc3ccc4ccccc4c32)c1 (centres unmarked) [Compound 3aa, 10-(2-Cyanophenyl)-12-(3-methoxyphenyl)-12H-naphtho[1',2':5,6]pyrano[2,3-d]pyrimidin-11-imine]
cAMP activity (in words) (NPSR [3]): no cAMP activity

COc1ccc(C2c3c(N)nc(Cc4ccccc4)nc3Oc3ccc4ccccc4c32)cc1OC (centres unmarked) [Compound 10a]
IC50 (NPSR [4]): > 30 µM
